# Test results published in ChEMBL document CHEMBL1212710, “A small molecule that binds Hedgehog and blocks its signaling in human cells” (Nat Chem Biol, 2009).
# pKd: −log10 of the molar value. Calls of active or inactive are those of the source. The calls are words filed in the database; no cut-off is given here.
# Experiments:
# [1] = target: Sonic hedgehog protein (Mus musculus) (UniProt Q62226); assay: Inhibition of N-palmitoylated Shh in mouse Shh Light2 cells after 30 hrs by firefly luciferase reporter gene assay; format: functional, cell-based; details: Shh Light II
# In short: (§1)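 Shh-LIGHT2 (NIH3T3 with Gli-luciferase) cultured in DMEM/10% calf serum with G-418 and Zeocin, grown to confluence (~5–7 days); compounds added in DMEM with 0.5% calf serum, 30 h at 37 °C; pathway activity read as luminescence with Bright-Glo reagent.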
# [2] = target: T1, Sonic hedgehog protein (Homo sapiens, UniProt Q15465); assay: Binding affinity to N-terminal Shh by surface plasmon resonance assay
# T1 sequence (Q15465 24-197 limits assumed): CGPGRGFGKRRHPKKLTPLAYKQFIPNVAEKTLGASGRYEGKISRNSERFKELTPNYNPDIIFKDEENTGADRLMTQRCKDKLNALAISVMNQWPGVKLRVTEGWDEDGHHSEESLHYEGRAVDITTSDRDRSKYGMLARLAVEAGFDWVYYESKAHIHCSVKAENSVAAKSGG
# In short: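 SPR (Biacore T100) at 25 °C; ShhN amine-coupled to CM4 chip at 10 µg/mL in 10 mM sodium acetate pH 5.5 (1000–1200 RU), underivatized reference surface. Running/sample buffer 0.01 M HEPES pH 7.4, 0.15 M NaCl, 0.05% P20, 5% DMSO; compounds serially diluted 0.78–25 µM, 2 min injections at 80 µL/min; double referencing plus DMSO solvent correction.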
# [3] = Cytotoxicity against mouse Shh Light2 cells assessed as cell viability; format: cell-based; details: shh light ii
# In short: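 Shh-LIGHT2 (NIH3T3 with Gli-luciferase) grown in DMEM/10% calf serum with G-418 and Zeocin, plated and grown to confluence (~5–7 days); treated in DMEM with 0.5% calf serum for 30 h at 37 °C; viability read by CellTiter-Glo luminescence after 10 min at room temperature.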
# [4] = target: Sonic hedgehog protein (Mus musculus) (UniProt Q62226); assay: Inhibition of N-palmitoylated Shh in mouse Shh Light2 cells at 6.25 uM after 30 hrs by firefly luciferase reporter gene assay; format: functional, cell-based; details: Shh Light II
# In short: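 Shh-LIGHT2 (NIH3T3 carrying Gli-luciferase reporter) grown to confluence over about 5-7 days in DMEM, 10% calf serum, G-418 and Zeocin at 37 °C. Treated in DMEM with 0.5% calf serum for 30 h. Readout by luminescence with Bright-Glo. Parallel identically treated wells read with CellTiter-Glo after 10 min at room temperature.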
# [5] = target: Sonic hedgehog protein (Mus musculus) (UniProt Q62226); assay: Inhibition of Shh in MEF deficient in ptch1 gene assessed as beta-galactosidase activity at 6.6 uM after 30 hrs by luminometry
# [6] = target: T1, Sonic hedgehog protein; assay: Inhibition of N-terminal N-palmitoylated Shh-mediated Gli2 transcription in human keratinocytes after 30 hrs by real-time quantitative PCR analysis in presence of 3.6 uM Smo agonist purmorphamine; format: functional, cell-based
# [7] = target: Smoothened homolog (Mus musculus) (UniProt P56726); assay: Displacement of BODIPY-cyclopamine from Smo expressed in HEK293T cells after 30 mins; details: HEK-293T
# Chain of Smoothened homolog (Mus musculus) (P56726 whole entry, looked up): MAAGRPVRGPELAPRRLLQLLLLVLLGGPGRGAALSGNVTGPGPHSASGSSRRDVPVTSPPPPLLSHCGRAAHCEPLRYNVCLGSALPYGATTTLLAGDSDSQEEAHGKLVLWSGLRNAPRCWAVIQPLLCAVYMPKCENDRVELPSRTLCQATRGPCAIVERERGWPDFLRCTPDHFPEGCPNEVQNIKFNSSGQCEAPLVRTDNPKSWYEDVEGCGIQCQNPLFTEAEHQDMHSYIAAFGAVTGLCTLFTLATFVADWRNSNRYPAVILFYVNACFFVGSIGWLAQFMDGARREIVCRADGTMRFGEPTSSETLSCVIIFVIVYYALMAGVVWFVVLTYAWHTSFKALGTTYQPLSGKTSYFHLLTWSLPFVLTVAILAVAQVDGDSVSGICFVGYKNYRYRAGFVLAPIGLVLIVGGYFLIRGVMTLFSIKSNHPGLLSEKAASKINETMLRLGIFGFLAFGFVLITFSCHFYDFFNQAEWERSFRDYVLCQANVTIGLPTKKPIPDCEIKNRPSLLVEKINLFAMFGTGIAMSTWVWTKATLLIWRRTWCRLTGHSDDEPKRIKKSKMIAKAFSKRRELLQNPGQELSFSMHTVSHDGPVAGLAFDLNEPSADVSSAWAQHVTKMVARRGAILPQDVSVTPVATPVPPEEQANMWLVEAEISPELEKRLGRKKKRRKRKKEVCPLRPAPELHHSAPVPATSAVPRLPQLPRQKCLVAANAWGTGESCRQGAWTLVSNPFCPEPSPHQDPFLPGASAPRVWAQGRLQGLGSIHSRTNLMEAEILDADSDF
# [8] = target: Sonic hedgehog protein (Mus musculus) (UniProt Q62226); assay: Inhibition of N-terminal Shh-induced differentiation in mouse C3H10T1/2 cells assessed as inhibition of alkaline phosphatase induction; format: cell-based; details: C3H 10T1/2
# [9] = target: T1, Sonic hedgehog protein; assay: Inhibition of N-terminal N-palmitoylated Shh-mediated Gli2 transcription in human keratinocytes at 100 uM after 30 hrs by real-time quantitative PCR analysis; format: cell-based
# [10] = target: Sonic hedgehog protein (Mus musculus) (UniProt Q62226); assay: Inhibition of N-terminal Shh-induced differentiation in mouse C3H10T1/2 cells assessed as inhibition of alkaline phosphatase induction in presence of 3.6 uM purmorphamine; format: cell-based; details: C3H 10T1/2
# [11] = target: T1, Sonic hedgehog protein; assay: Inhibition of N-terminal N-palmitoylated Shh-mediated Gli1 transcription in human keratinocytes after 30 hrs by real-time quantitative PCR analysis; format: cell-based
# [12] = target: Sonic hedgehog protein (Mus musculus) (UniProt Q62226); assay: Inhibition of N-palmitoylated Shh in mouse Shh Light2 cells at 6.3 to 50 uM after 30 hrs by firefly luciferase reporter assay in presence of 3.6 uM Smo agonist purmorphamine; format: functional, cell-based; details: Shh Light II; in short: as §1
# [13] = target: T1, Sonic hedgehog protein; assay: Inhibition of N-terminal N-palmitoylated Shh-mediated Gli2 transcription in human keratinocytes after 30 hrs by real-time quantitative PCR analysis in presence of 100 nM Smo agonist SAG; format: functional, cell-based
# [14] = target: Sonic hedgehog protein (Mus musculus) (UniProt Q62226); assay: Inhibition of Shh in MEF deficient in ptch1 gene assessed as beta-galactosidase activity at 1.56 to 25 uM after 30 mins by luminometry; details: in the assay text read “30 hrs” for “30 mins”
# In short: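 Ptc1−/− mouse embryonic fibroblasts carrying β-galactosidase construct, grown in DMEM/10% FBS to confluence (3–4 days, 37 °C); compounds in DMEM/0.5% FBS for 30 h; Beta-Glo reagent added with 30 min gentle agitation at room temperature, then luminescence read.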
# [15] = target: T1, Sonic hedgehog protein; assay: Inhibition of N-terminal N-palmitoylated Shh-mediated Gli1 transcription in human keratinocytes after 30 hrs by real-time quantitative PCR analysis in presence of 3.6 uM Smo agonist purmorphamine; format: functional, cell-based
# [16] = target: T1, Sonic hedgehog protein; assay: Inhibition of Shh-mediated Gli1 mRNA transcription in human synthetic skin by real-time quantitative PCR analysis
# [17] = target: Sonic hedgehog protein (Mus musculus) (UniProt Q62226); assay: Inhibition of N-palmitoylated Shh in mouse Shh Light2 cells at > 30 uM after 30 hrs by firefly luciferase reporter gene assay; format: functional, cell-based; details: Shh Light II; in short: as §1
# [18] = target: T1, Sonic hedgehog protein; assay: Inhibition of N-terminal N-palmitoylated Shh-mediated Gli1 transcription in human keratinocytes after 30 hrs by real-time quantitative PCR analysis in presence of 100 nM Smo agonist SAG; format: functional, cell-based
# [19] = target: T1, Sonic hedgehog protein; assay: Inhibition of Shh-mediated Gli2 mRNA transcription in human synthetic skin by real-time quantitative PCR analysis
# [20] = target: Sonic hedgehog protein (Mus musculus) (UniProt Q62226); assay: Inhibition of N-palmitoylated Shh in mouse Shh Light2 cells at 6.3 to 50 uM after 30 hrs by firefly luciferase reporter assay in presence of 100 nM Smo agonist SAG; format: functional, cell-based; details: Shh Light II; in short: as §1
smiles,measurement,setting,value
C[C@H]1COC(=O)[C@@H](N)CC/C=C/C[C@@H](CC(=O)N(CCO)Cc2ccccc2)C(=O)N1,inhibition,[1],Active
same,Activity,[2],Dose-dependent effect
same,Activity,[3],Non-toxic
CC1=C2C[C@H]3[C@@H](CC=C4C[C@@H](O)CC[C@@]43C)[C@@H]2CC[C@]12O[C@@H]1C[C@H](C)CN[C@H]1[C@H]2C,inhibition,[4],Active
same,inhibition,[5],Active
O=C(C[C@@H]1C/C=C/CCC(=O)O[C@H](c2ccccc2)CNC1=O)NCc1ccc(Cl)cc1 [ROBOTNIKININ],Activity,[6],inactive
same,Activity,[7],inactive
same,inhibition,[8],Active
same,inhibition,[9],Active
same,inhibition,[10],inactive
same,inhibition,[11],Active
same,inhibition,[12],Active
same,Activity,[13],inactive
same,inhibition,[14],inactive
same,inhibition,[1],Dose-dependent effect
same,Activity,[15],inactive
same,pKd,[2],5.51
same,inhibition,[16],Active
same,inhibition,[17],Active
same,Activity,[18],inactive
same,inhibition,[19],Active
same,inhibition,[20],Active
same,Activity,[3],Non-toxic
